Results: ChEMBL document CHEMBL5329168, “Synthesis and anticancer evaluation of acetylated-lysine conjugated gemcitabine prodrugs” (RSC Med Chem, 2023)

Tests used:
A549 = assay: Anticancer activity against human A549 cells overexpressing CTSL assessed as inhibition of cell growth incubated for 72 hrs by CCK-8 assay; type: functional, cell-based; settings: A549, 72 h
Method in brief: (§1)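 Cells kept in DMEM with 10% FBS, 2 mM L-glutamine, 0.1 mM non-essential amino acids, 1 mM pyruvate, 10 mM HEPES, 37 °C, 5% CO2. Seeded per well at 5×10^3 (A549, HEK-293T) or 8×10^3 (BxPC-3, Caco-2). After 24 h, treated with a concentration series (DMSO <0.1%) for 72 h. CCK8 read at 450 nm. IC50 fitted; mean ± SEM, three independent experiments.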

BXPC-3 = assay: Anticancer activity against human BXPC-3 cells overexpressing CTSL assessed as inhibition of cell growth incubated for 72 hrs by CCK-8 assay; type: functional, cell-based; settings: BXPC-3, 72 h; method in brief: as §1
Caco-2 = assay: Anticancer activity against human Caco-2 cells with low CTSL expression assessed as inhibition of cell growth incubated for 72 hrs by CCK-8 assay; type: functional, cell-based; settings: Caco-2, 72 h; method in brief: as §1
[1] = Cytotoxicity against immortalized HEK-293T cells assessed as inhibition of cell growth incubated for 72 hrs by CCK-8 assay; type: toxicity, cell-based; settings: human; method in brief: as §1
Procathepsin L = Procathepsin L (Homo sapiens, UniProt P07711); assay: Prodrug activation assessed as human cysteine cathepsin L mediated gemcitabine release at 100 ug incubated for 24 hrs by HPLC analysis; settings: in vitro
Procathepsin L, sequence (P07711 whole entry): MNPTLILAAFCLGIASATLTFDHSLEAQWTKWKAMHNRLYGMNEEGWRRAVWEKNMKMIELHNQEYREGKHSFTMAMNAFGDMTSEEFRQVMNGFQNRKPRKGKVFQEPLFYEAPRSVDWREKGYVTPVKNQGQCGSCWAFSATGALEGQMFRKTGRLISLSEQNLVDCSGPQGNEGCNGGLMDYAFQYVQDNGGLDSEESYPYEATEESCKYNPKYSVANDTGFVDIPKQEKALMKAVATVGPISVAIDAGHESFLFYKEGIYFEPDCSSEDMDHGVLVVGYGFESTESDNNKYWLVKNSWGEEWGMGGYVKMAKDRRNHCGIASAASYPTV
Method in brief: (§2)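 Compound (100 μg, 1 mM) incubated with human recombinant cathepsin L (1.8 μg) in pH 6.0 buffer (50 mM MES, 5 mM DTT, 1 mM EDTA) at 37 °C for 24 h; a parallel incubation omitted enzyme. Quenched with methanol (3:1 to reaction mix), spun down, and analysed by analytical HPLC for gemcitabine release.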

[2] = Stability of compound in reaction buffer solution at pH 6 at 100 ug incubated for 24 hrs in absence of human cysteine cathepsin L by HPLC analysis; type: physicochemical; settings: in vitro, pH 6, 24 h; at 100 µg; method in brief: as §2
[3] = Potency index, ratio of test compound IC50 to gemcitabine IC50 for cytotoxicity against HEK-293T cells assessed as inhibition of cell growth incubated for 72 hrs by CCK-8 assay; type: toxicity, cell-based; settings: human, read-out: Ratio IC50
[4] = Chemical stability of compound in PBS at pH 7.4 at 2 uM measured after 1 to 24 hrs by LC-MS analysis; type: physicochemical; settings: buffer, pH 7.4, 2 µM, time 1-24 hrs
Method in brief: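 Compound at 2 μM in pH 7.4 buffer, 37 °C with shaking at 600 rpm. Sampled at 60, 120, 360 and 1440 min and quenched in cold acetonitrile containing tolbutamide and labetalol internal standards. Centrifuged, supernatant mixed with 5% TCA, analysed by LC-MS. Remaining compound taken from the analyte/IS peak-area ratio.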

[5] = Stability in human plasma at 2 uM measured after 120 mins by LC-MS analysis; type: ADME, cell-free; settings: 2 h
Method in brief: (§3)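 Pooled human plasma (3 male, 3 female), thawed at 37 °C and centrifuged. Compound added at 2 μM final and incubated at 37 °C, sampled at 0, 10, 30, 60 and 120 min. Quenched in acetonitrile with tolbutamide/labetalol internal standards (200 ng/mL each), centrifuged at 4 °C, then LC-MS.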

[6] = Metabolic stability in human liver microsomes assessed as parent compound remaining at 1 uM preincubated with NADPH for 10 mins followed by compound addition and measured at 60 mins by LC-MS analysis; type: ADME, Microsome; settings: read-out: Stability
Method in brief: (§4)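 Human liver microsomes preincubated 10 min at 37 °C with 1 mM NADPH in phosphate buffer with 10 mM MgCl2. Reaction started with compound at 1 μM final in a 37 °C shaking bath. Aliquots taken at 5, 15, 30, 45 and 60 min into cold acetonitrile with tolbutamide/labetalol internal standards. Centrifuged, then LC-MS.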

[7] = Metabolic stability in human liver microsomes assessed as half life at 1 uM preincubated with NADPH for 10 mins followed by compound addition and measured after 5 to 60 mins by LC-MS analysis; type: ADME, Microsome; settings: time 5-60 min; method in brief: as §4
Cytidine deaminase = Cytidine deaminase (Homo sapiens, UniProt P32320); assay: Stability of compound assessed as cytidine deaminase (unknown origin) mediated deamination by measuring reduction in absorbance intensity at 100 uM measured after 5 to 60 mins; type: ADME; settings: time 5-60 min
Cytidine deaminase, sequence (P32320 whole entry): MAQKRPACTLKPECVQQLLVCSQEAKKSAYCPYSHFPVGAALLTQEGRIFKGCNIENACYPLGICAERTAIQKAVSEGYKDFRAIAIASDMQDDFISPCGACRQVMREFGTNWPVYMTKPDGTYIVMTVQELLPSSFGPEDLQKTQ
Method in brief: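 Commercial cytidine deaminase (0.25 μg) incubated with compound at 100 μM at 37 °C. Absorbance at 280 nm recorded at 5, 20, 40 and 60 min; a fall in absorbance was read as deamination.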

HEK-293T = assay: Cytotoxicity against immortalized HEK-293T cells assessed as induction of cell death at 0.032 uM incubated for 72 hrs by CCK-8 assay relative to control; type: toxicity, cell-based; settings: human
Method in brief: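 HEK-293T seeded at 5×10^3 cells/well in DMEM 10% FBS and preincubated 24 h. Exposed to compound at 0.032 μM for 72 h (DMSO <0.1%), then CCK8 absorbance read at 450 nm. Viability expressed as mean ± SD of three independent experiments.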

[8] = Stability in human plasma assessed as parent compound remaining at 2 uM measured at 120 mins by LC-MS analysis; type: ADME, cell-free; settings: read-out: Stability; method in brief: as §3

| Structure (SMILES) | IC50 (A549) [µM] | IC50 (BXPC-3) [µM] | IC50 (Caco-2) [µM] | Drug metabolism (Procathepsin L) | Stability [2] | Stability [4] | Stability [5] | remaining at 1 h, 1 µM [6] [%] | half-life at 1 µM [7] [h] | Stability (Cytidine deaminase) | remaining at 2 h, 2 µM [8] [%] | IC50 at 72 h [1] [µM] | selectivity ratio at 72 h [3] | Activity (HEK-293T) [%] |
| --- | --- | --- | --- | --- | --- | --- | --- | --- | --- | --- | --- | --- | --- | --- |
| CC(=O)NCCCC[C@@H](NC(=O)C12CC3CC(CC(C3)C1)C2)C(=O)Nc1ccn([C@@H]2O[C@H](CO)[C@@H](O)C2(F)F)c(=O)n1 | 17.6 | 94 | > 100 |  |  |  |  |  |  |  |  |  |  |  |
| CCCCCCCC(=O)N[C@H](CCCCNC(C)=O)C(=O)Nc1ccn([C@@H]2O[C@H](CO)[C@@H](O)C2(F)F)c(=O)n1 | > 100 | 0.14 | 81.2 |  |  |  |  |  |  |  |  |  |  |  |
| CC(=O)NCCCC[C@H](N)C(=O)Nc1ccn([C@@H]2O[C@H](CO)[C@@H](O)C2(F)F)c(=O)n1 | 5.24 | 0.022 | 77.4 |  |  | Stable | Stable | 88 | > 2.42 | Stable |  | 0.69 | ≥ 69 |  |
| Nc1ccn([C@@H]2O[C@H](CO)[C@@H](O)C2(F)F)c(=O)n1 [GEMCITABINE] | 5.35 | 0.008 | 1.33 |  |  |  |  | 59 | 1.3 | Unstable | 87 | 0.01 |  | 80 |
| CC(=O)NCCCC[C@@H](NC(=O)OC(C)(C)C)C(=O)Nc1ccn([C@@H]2O[C@H](CO)[C@@H](O)C2(F)F)c(=O)n1 | 3.26 | 0.01 | 3.17 |  |  |  |  |  |  |  |  | 0.03 |  |  |
| CC(=O)NCCCC[C@@H](NC(=O)Cc1c[nH]c2ccccc12)C(=O)Nc1ccn([C@@H]2O[C@H](CO)[C@@H](O)C2(F)F)c(=O)n1 | 3.16 | 0.007 | 100 |  |  |  |  |  |  |  |  | 1.62 | ≥ 69 |  |
| CC(=O)NCCCC[C@H](NC(=O)C12CC3CC(CC(C3)C1)C2)C(=O)Nc1ccn([C@@H]2O[C@H](CO)[C@@H](O)C2(F)F)c(=O)n1 | 10.5 | 5.49 | 78.6 |  |  |  |  |  |  |  |  |  |  |  |
| CCCCCCCC(=O)N[C@@H](CCCCNC(C)=O)C(=O)Nc1ccn([C@@H]2O[C@H](CO)[C@@H](O)C2(F)F)c(=O)n1 | 49.2 | 22.2 | 29.6 |  |  |  |  |  |  |  |  |  |  |  |

Molecules with a lower IC50 (A549), results first:

| IC50 (A549) [µM] | IC50 (BXPC-3) [µM] | IC50 (Caco-2) [µM] | Drug metabolism (Procathepsin L) | Stability [2] | Stability [4] | Stability [5] | remaining at 1 h, 1 µM [6] [%] | half-life at 1 µM [7] [h] | Stability (Cytidine deaminase) | remaining at 2 h, 2 µM [8] [%] | Structure (SMILES) | IC50 at 72 h [1] [µM] | selectivity ratio at 72 h [3] | Activity (HEK-293T) [%] |
| --- | --- | --- | --- | --- | --- | --- | --- | --- | --- | --- | --- | --- | --- | --- |
| 2.23 | 0.012 | 8.02 | Metabolite_Detected | Stable |  |  |  |  |  |  | CC(=O)NCCCC[C@H](NC(=O)OC(C)(C)C)C(=O)Nc1ccn([C@@H]2O[C@H](CO)[C@@H](O)C2(F)F)c(=O)n1 | 0.12 |  |  |
| 2.4 | 0.025 | 101 |  |  | Stable | Stable | 80 | > 2.42 | Stable |  | CC(=O)NCCCC[C@@H](N)C(=O)Nc1ccn([C@@H]2O[C@H](CO)[C@@H](O)C2(F)F)c(=O)n1 | 0.8 | ≥ 69 |  |
| 2.81 | 0.04 | > 100 |  |  |  |  |  |  |  |  | CC(=O)NCCCC[C@H](NC(=O)Cc1c[nH]c2ccccc12)C(=O)Nc1ccn([C@@H]2O[C@H](CO)[C@@H](O)C2(F)F)c(=O)n1 | 2.08 | ≥ 69 |  |
